Data published in ChEMBL document CHEMBL4680165, “β-Lactams with antiproliferative and antiapoptotic activity in breast and chemoresistant colon cancer cells” (Eur J Med Chem, 2020).
Calls of active or inactive are those of the source.

Legend:
HT-29 [1] = test: Antiangiogenic activity in human HT-29 cells assessed as increase in IL-1RA secretion at 5 uM after 24 hrs by ELISA; assay type: functional, cell-based
Procedure, shortened: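 HT-29 cells at 5 x 10^4 per well, cultured 24 h and then exposed to 5 µM compound. Conditioned medium collected on ice and stored at -80 °C. Cytokines and angiogenic, vascular-injury and chemokine factors measured by multiplex panels with overnight supernatant incubation (Angiogenesis Panel 1 and Vascular Injury Panel 2 same day). Medium undiluted except 1:4 for Vascular Injury Panel 2. Secretion normalised to lysate protein by BCA.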

HT-29 [2] = test: Cell cycle arrest in human HT-29 cells assessed as accumulation at G2/M phase at 1 uM measured by PI staining based flow cytometry analysis; assay type: functional; conditions: TDE = time-dependent effect
Procedure, shortened: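 Cells (1 × 10^5/well) were treated at 1 µM for 24, 48 and 72 h; vehicle was 0.1% v/v ethanol. Cells were trypsinised, fixed in ice-cold 70% ethanol overnight at −20 °C, then stained with PI (50 µg/mL) plus DNase-free RNase A (50 µg/mL) at 37 °C for 30 min. DNA content of 10,000 cells per group was read by flow cytometry at 488 nm.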

Tubulin (Homo sapiens) = Tubulin (Homo sapiens) (UniProt P68371+Q9H4B7+P0DPH7+P68366+Q13509+Q71U36+P04350+Q3ZCM7+P07437+P68363+Q9BQE3+Q6PEY2+Q13885+Q9BVA1+Q9BUF5); test: Induction of microtubule depolymerization in human MCF7 cells assessed as induction of spindle formation at 10 to 50 nM for 5 hrs by immunofluorescence staining based confocal microscopic analysis; assay type: cell-based; conditions: dose 10-50 nM
Procedure, shortened: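 MCF-7 cells were seeded at 1 × 10^5 cells/mL on chamber slides and treated at 0.01, 0.05 and 0.1 µM. Controls were vehicle (1% v/v ethanol), CA-4 (0.01 µM) and paclitaxel (1 µM). Cells were fixed and stained with anti-α-tubulin-FITC (DM1A) and Alexa Fluor 488, then counterstained with DAPI. Imaging was by confocal microscopy over three separate experiments.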

Measured: Activity

COc1ccc([C@H]2[C@H](O)C(=O)N2c2cc(OC)c(OC)c(OC)c2)cc1F
active: HT-29 [1] | HT-29 [2] Tde | Tubulin (Homo sapiens)
